TAG inh – triacylglycerol accumulation inhibition; 230,000 compounds, 0.66% hits; inhibition, % at 12.5 µM; AID 651582; H9c2 cells, Nile Red lipid (TAG) fluorescence; cells loaded with 200 µM oleic acid;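 active = pattern-corrected inhibition of lipid staining of at least 50% with the nuclear-stain viability signal not falling by more than 50%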;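 also: 0% = DMSO wells and 100% = triacsin C control wells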
697 NFkB inh – inhibitors of the PMA/ionomycin-induced NF-kB reporter in 697 B cells; AID 435022; inhibition, % at 4 µM; 697 B-cell NF-kB luciferase reporter, 16 h; 330,000 compounds, 0.33% hits; in the data active = inhibition above about 35%
Gli-Sufu block – antagonists of Gli-Sufu signaling | Sufu-KO-LIGHT fibroblasts, Gli luciferase reporter luminescence | inhibition, % at 5 µM | 340,000 compounds, 0.74% hits | AID 588413;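 active = inhibition above about 55%, limit read from the data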;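 also: 0% = DMSO-treated cells and 100% = wells with medium but no cells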
Lipid droplet – modulators of hepatic lipid droplet formation. AML12 mouse hepatocytes, oleate lipid droplets, BODIPY imaging. inhibition, % at 6.5 µM. 240,000 compounds, 0.4% hits;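 active = lipid droplet intensity inhibited by at least 50%, with more than 500 cells counted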
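Test system: AML12 mouse liver cells; schedule: overnight exposure; technique: high-content imaging of BODIPY-stained droplets and DAPI nuclei; read-out: % inhibition of corrected integrated BODIPY droplet signal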
Jurkat NFkB inh – inhibitors of the PMA/ionomycin-induced NF-kB reporter in Jurkat cells. PMA/ionomycin-induced NF-kB luciferase reporter, luminescence. inhibition, % at 4 µM. 330,000 compounds, 0.53% hits. AID 435003; in the data active = inhibition above about 50%
iPSC survival up – enhancers of human iPSC single-cell survival; survival enhancement, % at 20 µM; AID 602274; 360,000 compounds, 0.044% hits; hiPSC single-cell survival, ATPlite luminescence; 100% = ROCK inhibitor wells, 0% = DMSO; in the data active = survival enhancement above about 18%;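 also: cells exposed to compounds for 16 hours before the ATP read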
H9c2 TAG conf – confirmation of triacylglycerol accumulation inhibitors; shares compounds with TAG inh; H9c2 lipid accumulation, Nile Red fluorescence; cells loaded with 200 µM oleic acid; inhibition, % at 12.5 µM; 990 compounds, 71% hits; AID 651629;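 active = mean inhibition across replicates of 40% or more; inactive = mean inhibition below 40%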;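 also: plate controls were DMSO only wells for no effect and Triacsin C treated wells for full effect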
* marks the source's active call; other numbers are inactive results; . = no result given. Compounds with a hit are over-represented: about 1.8% of the library has one in this group of screens.

SMILES | TAG inh | 697 NFkB inh | Gli-Sufu block | Lipid droplet | Jurkat NFkB inh | iPSC survival up | H9c2 TAG conf
CCN(CC)C(=O)C1=C(C)N(Cc2ccc(C(C)(C)C)cc2)C(=O)C(CC(=O)NC(c2ccccc2)c2ccccc2)C1 (stereo not drawn) | 34.6 | . | . | . | . | 5.8 | .
Cc1ccc(CC2(OCCN(C)C)CCC(C(C)(C)C)CC2)cc1 (stereo not drawn) | 83.8* | . | -8.0 | . | . | -2.3 | 62.6*
Cc1cc(C)c(NC(=O)CSc2nc3ccc(NC(=O)CSc4nnnn4Cc4ccccc4)cc3s2)c(C)c1 | 55.9* | -4.6 | -0.1 | . | 0.2 | 0.5 | 41.6*
COc1ccc(S(=O)(=O)N2CCN(CC3CC=CCC3)CC2)cc1 (stereo not drawn) | . | 18.1 | 28.6 | 2.4 | 0.8 | -0.6 | .
CCCOc1ccc(F)cc1-c1cc(C(=O)NCc2cc(OC)cc(OC)c2)[nH]n1 | 53.7* | . | . | . | . | 10.4 | 50.2*
CC(C)COC(=O)N1CCCCC1c1cc(C(=O)Nc2ccc3c(c2)OCO3)no1 (stereo not drawn) | -6.3 | . | . | . | . | 0.2 | .
COC(=O)[C@@]1(Cc2ccc(OC)cc2)[C@@H]2C(=CC(=O)[C@H]2CC(=O)C(=O)N2CCCC2)CN1C(=O)c1ccccc1 | 53.1* | -11.1 | 4.6 | . | -3.4 | -5.1 | 54.6*
CCN1CCN(C(=O)CCNC(=O)Cn2ccc3ccccc3c2=O)CC1 | -11.2 | 17.0 | 5.6 | 5.9 | 6.6 | -1.5 | .
COC(=O)c1c(NC(=S)NN2CCN(C)CC2)sc2c1CCC(C)C2 (stereo not drawn) | 64.8* | 1.2 | 11.5 | 6.4 | 12.0 | -3.8 | 84.3*
CC(C)Oc1ccc(C(=O)Nc2nc3ccccc3[nH]2)cc1 | . | -158.0 | -3.9 | 13.1 | -34.3 | -0.5 | .
O=C1Nc2ccc(Br)cc2/C1=N\N=C\C1=C(N2CCOCC2)C(=C/c2ccccc2)/CC1 | 84.5* | . | 20.4 | . | . | 2.5 | 136.4*
CCCCC(=O)N(C)c1c(CC)nc2c(OCCOc3ccc(F)cc3)cccn12 | 1.5 | . | . | . | . | -2.6 | .
Cc1ccc(Nc2nc(OC(C(F)(F)F)C(F)(F)F)nc(N3CCOCC3)n2)cc1 | 99.9* | -8.7 | 7.2 | . | -22.1 | 0.8 | 92.6*
Cc1ccc(S(=O)(=O)N2CCN(c3ncnc4scc(-c5ccccc5)c34)CC2)cc1 | 6.0 | -33.2 | 9.6 | . | -5.9 | -0.2 | .
Cc1ccc(N2CC(NS(=O)(=O)c3cccs3)CC2=O)cc1 (stereo not drawn) | 7.0 | 7.2 | -3.0 | . | -4.2 | 0.9 | .
COc1ccc(C(=O)NC(=S)Nc2cccc3ncccc23)cc1[N+](=O)[O-] | . | -25.8 | 9.2 | -1.8 | 0.6 | 0.0 | .
COc1ccc(-c2nc3ccc([N+](=O)[O-])cc3[nH]2)cc1 | . | . | -81.8 | 17.0 | . | -2.3 | .
CCn1ncc(/C=N/N=C2\CCC3C4CCc5cc(O)ccc5C4CCC23C)c1C (stereo not drawn) | 52.2* | -15.8 | -0.2 | 10.4 | 13.2 | -2.4 | 47.9*
CC[C@H](C)[C@H](NC(N)=O)C(=O)NCCc1ccc(OC)c(OC)c1 | 94.0* | 10.0 | -4.1 | 20.3 | 0.0 | -0.5 | 2.5
OC1CC2CCC(C1)N2CCCN1c2ccccc2Sc2ccc(Cl)cc21 (stereo not drawn) | 103.7* | . | 14.3 | . | . | -3.2 | 78.6*
CC[N+](CC)(CC)CCCCOc1ccc2c(c1)C(=O)c1cc(OCCCC[N+](CC)(CC)CC)ccc1-2 | -16.1 | -26.1 | 2.3 | -20.4 | -13.8 | 0.7 | .
Nc1ccc(C#Cc2c(-c3ccsc3)oc3ccc(N4CCOCC4)cc23)cc1 | 50.9* | -50.6 | -22.7 | . | -50.3 | -4.0 | 53.0*
CC(=O)Oc1ccc(S(=O)(=O)c2ccc(OC(C)=O)cc2)cc1 | 65.1* | -4.8 | . | 2.3 | 8.9 | 0.1 | 1.5
CC(=O)NC1(c2ccccc2)CCN(c2cc(C)nc(-c3ccccc3)n2)CC1 | . | -9.3 | 4.8 | -7.3 | -2.1 | -0.9 | .
CCOC(=O)N1CCC(N2C(=O)c3ccccc3C2Nc2cc(OC)c(OC)c(OC)c2)CC1 (stereo not drawn) | 1.8 | 16.2 | 10.3 | -1.1 | -9.7 | -0.4 | .
SMILES | TAG inh | 697 NFkB inh | Gli-Sufu block | Lipid droplet | Jurkat NFkB inh | iPSC survival up | H9c2 TAG conf
CCC1CCCCN1C(=O)CCc1nnc(Cc2cc(OC)ccc2OC)o1 (stereo not drawn) | 3.3 | -40.4 | 5.3 | 2.0 | -20.9 | -0.6 | .
CN(C)CC(O)c1ccc(C=Cc2ccc(Cl)cc2)cc1 (stereo not drawn) | 73.3* | . | -33.4 | . | . | -5.4 | 44.2*
O=C(c1ccc(=O)[nH]n1)N1CCN(S(=O)(=O)c2cccc(F)c2)CC1 | 0.9 | -8.4 | -16.7 | . | 0.9 | 0.0 | .
O=S(=O)(NCc1ccccn1)c1cc(C(F)(F)F)ccc1Cl | -15.6 | -27.7 | -5.0 | -17.5 | 0.5 | -1.8 | .
COc1ccc2sc(-c3ccc(N(C)C)cc3)c(C#CCCO)c2c1 | 75.7* | -42.6 | 7.0 | . | -34.2 | 3.3 | 86.8*
CN=C1SC(CC(=O)Nc2ccc(F)cc2F)C(=O)N1/N=C/c1ccc(OC(F)F)c(OC)c1 (stereo not drawn) | 31.8 | 11.7 | 12.4 | 0.8 | -9.0 | 0.1 | .
CN(C)CCCNC(=O)CC1C[C@H](C(=O)N2CCCCC2)[C@@]2(CCc3ccccc3)c3[nH]c4ccccc4c3CCN2C1=O (stereo partly drawn) | 53.1* | 12.3 | 6.3 | . | 6.8 | -4.7 | 48.1*
Cc1ccc(-n2nc3c(=O)n(C(C)C(=O)NCCCc4ccccc4)nc(C)c3c2C)cc1 (stereo not drawn) | . | -19.8 | 16.2 | 43.1 | 10.9 | 0.0 | .
O=C(/C=C/Sc1ccc(C(F)(F)F)cn1)c1ccccc1 | 50.1* | -43.9 | 6.8 | 16.8 | 25.8 | 4.0 | 45.1*
COc1ccc(C[C@H]2CN3C(=NC[C@@H]3Cc3ccc(O)cc3)N2C[C@H](C)NC(=O)CCC2CCCCC2)cc1 | 51.0* | 15.2 | 27.9 | 3.0 | 8.7 | 3.0 | 39.4
Cc1cccc(Nc2nc(NCc3ccco3)nc(N3CCOCC3)n2)c1 | 86.4* | 18.2 | 21.9 | 16.9 | -14.2 | 1.5 | 82.7*
COc1ccccc1Cn1c(C)nc2ccccc21 | -2.3 | 3.9 | -13.2 | 13.3 | 6.7 | 0.3 | .
CCOC(=O)c1cc(-c2ccccc2)sc1NC(=O)COC(=O)c1cccc(S(N)(=O)=O)c1 | 78.1* | 4.3 | 2.6 | 20.3 | -7.8 | -0.9 | 68.2*
CC(C)N1CCc2c(sc(NC(=O)c3ccc([N+](=O)[O-])o3)c2C(N)=O)C1 | 109.7 | -8.5 | . | -37.1 | 38.5 | -0.4 | .
C=CC[C@@H](CC(=O)N(CCO)Cc1ccccc1)C(=O)N[C@H](COC(=O)[C@@H](CC=C)Cc1ccc(F)cc1)Cc1c[nH]c2ccccc12 | 61.8* | -1.4 | -6.4 | . | -10.5 | -1.6 | 63.0*
CN(C)CCCNc1nc2sc3c(c2c(=O)n1CCc1ccccc1)CCCCC3 | 59.6* | 7.4 | 11.5 | 7.2 | 0.1 | -0.1 | 34.4

Screens (PubChem)
